The source of these data is ChEMBL document CHEMBL3526060, “Impact of hydrolysis-mediated clearance on the pharmacokinetics of novel anaplastic lymphoma kinase inhibitors” (Drug Metab Dispos, 2013).

Series [1] has as its system Plasma. As to the kind of experiment: Drug metabolism in CD-1 mouse plasma assessed as hydrolysis metabolite formation rate by LC-MS/MS analysis. In kind it is ADME, cell-free. The settings on record: for Km: read-out: Km(app). In short, it runs like this:
(§1)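 Mouse plasma depletion kinetics at 37 °C, substrate range 0.0023–5 µM, up to 3 h; samples quenched into acetonitrile/tolbutamide, LC-MS/MS. CLint per concentration from t1/2; apparent Vmax and Km fitted by nonlinear regression to Michaelis-Menten, formation rate simulated from fit; mean of two replicates.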

Series [2] is described as follows: Plasma clearance in CD-1 mouse at 2 mg/kg, iv administered as single bolus dose by LC-MS/MS analysis. It is filed as ADME, organism-based. Also noted: dose 2 mg/kg, route intravenous. In short, it runs like this: (§2)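 Single 2 mg/kg IV bolus via lateral tail vein to male CD-1 mice. Mice euthanized at 0.083–24 h, 3 per time point (27 animals); cardiac-puncture blood into heparin on ice, plasma spun at 4 °C and immediately extracted with acetonitrile/0.1% formic acid plus IS, LC-MS/MS. Noncompartmental CL = Dose/AUC0–inf, t1/2 = 0.693/k, Vss from AUMC/AUC, MRT = Vss/CL.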

Series [3] is described as follows: Half life in CD-1 mouse at 2 mg/kg, iv administered as single bolus dose by LC-MS/MS analysis. It is filed as ADME, organism-based. Set-up: dose 2 mg/kg, route intravenous. The settings on record: in vivo. An outline of the steps:
as §2

Series [4] in a line: Volume of distribution at steady state in CD-1 mouse at 2 mg/kg, iv administered as single bolus dose by LC-MS/MS analysis. In kind it is ADME, organism-based. Set-up: dose 2 mg/kg, route intravenous. The settings on record: in vivo, read-out: Vdss. An outline of the steps:
as §2

A short description of series [5]: Ratio of drug level in blood to plasma in CD-1 mouse at 1 uM treated 20 mins after amide hydrolysis inhibitor DFP challenge measured after 1 hr by LC-MS/MS analysis. It is filed as ADME. The settings on record: whole blood. An outline of the steps:
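Fresh whole blood pre-incubated 20 min with 100 µM DFP, warmed to 37 °C, spiked to 1 µM, incubated 1 h, then plasma separated; reference plasma spiked at 1 µM. Extracted with 6 volumes acetonitrile/IS, LC-MS/MS; ratio = reference plasma peak area / treated plasma peak area.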

Series [6] is described as follows: In vitro half life in CD-1 mouse plasma at 0.83 uM by LC-MS/MS analysis. It is filed as ADME, cell-free. In short, it runs like this: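 Screening stability: compound at 0.83 µM in mouse plasma at 37 °C, up to 3 h; timed aliquots quenched into acetonitrile with tolbutamide IS, centrifuged, LC-MS/MS; half-life from depletion, CLint = (0.693/t1/2)/plasma concentration.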

Series [7] is described as follows: Fraction unbound in CD-1 mouse plasma after 7 hrs by equilibrium dialysis method. It is filed as ADME, cell-free. In short, it runs like this:
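Mouse plasma pre-treated 20 min with 100 µM DFP to block hydrolysis, spiked at 0.1, 0.5 or 2 µM, equilibrium dialysis against PBS for 7 h at 37 °C, 5% CO2, triplicate; matrix-matched samples extracted with acetonitrile/IS, LC-MS/MS; fu = buffer/plasma concentration.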
In general terms: Equilibrium dialysis compares concentrations on both sides of a semipermeable membrane.

Series [8] is described as follows: AUC (0 to infinity) in CD-1 mouse at 2 mg/kg, iv administered as single bolus dose by LC-MS/MS analysis. It is filed as ADME, organism-based. Set-up: time infinity, dose 2 mg/kg, route intravenous. The settings on record: plasma. In short, it runs like this: as §2
Series [9] has as its system Plasma. The series can be described thus: Drug metabolism in CD-1 mouse plasma assessed as maximum intrinsic clearance for hydrolysis metabolite formation by LC-MS/MS analysis. In kind it is ADME, cell-free. An outline of the steps:
as §1

A short description of series [10]: Mean residence time in CD-1 mouse at 2 mg/kg, iv administered as single bolus dose by LC-MS/MS analysis. In kind it is ADME, organism-based. Also noted: dose 2 mg/kg, route intravenous. The settings on record: in vivo. In short, it runs like this:
as §2

Series [11] in a line: Fraction unbound in CD-1 mouse liver microsomes after 7 hrs by equilibrium dialysis method. It is filed as ADME. In short, it runs like this: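 Equilibrium dialysis of 0.25 mg/mL mouse liver microsomes in phosphate buffer against PBS, 7 h at 37 °C, 5% CO2, test compound 0.1, 0.5 or 2 µM, triplicate; LC-MS/MS; fraction unbound = buffer/microsome concentration.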
For orientation: Liver microsomes are vesicles of endoplasmic reticulum, rich in cytochrome P450 enzymes.

Series [12] is described as follows: Drug metabolism in CD-1 mouse NADPH-fortified liver microsomes assessed as hydrolysis metabolite formation rate by LC-MS/MS analysis. In kind it is ADME. The settings on record: for Km: read-out: Km(app). In short, it runs like this:
(§3)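 Mouse liver microsomes 0.25 mg/mL in 0.1 M phosphate pH 7.4, with or without 1 mM NADPH, substrate 0.0023–5 µM; sampling to 40 min into acetonitrile/IS, LC-MS/MS depletion. Hydrolysis Vmax/Km solved from no-NADPH incubations, then NADPH-dependent constants; metabolite formation rate simulated from fitted constants; duplicates.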

A short description of series [13]: Drug metabolism in CD-1 mouse liver microsomes assessed as hydrolysis metabolite formation rate by LC-MS/MS analysis. In kind it is ADME. The settings on record: for Km: read-out: Km(app). An outline of the steps: as §3

One may read the Km as the substrate concentration at which the rate is half of its maximum. As usually defined, the clearance is a measure of how efficiently the substance is removed, as volume per time. Lower therefore signals a low capacity for elimination. What is called half-life is how long it takes for the measured level to halve. A higher half-life goes with slow decline. The term fraction unbound denotes free concentration divided by total concentration. The low end stands for little free substance, the high end for much free substance. As usually defined, the AUC(0-inf) is the area under the concentration-time curve extrapolated to infinity. A higher AUC(0-inf) goes with more exposure. The term MRT denotes a mean duration of stay, worked out from the concentration-time curve. Consider `CC(C)NC(=O)[C@H]1CC[C@@H](n2/c(=N/C(=O)c3cccc(C(F)(F)F)c3)[nH]c3ccc(CN4CCC(C(C)(C)O)CC4)cc32)CC1`, for which the “Vmax(app)” value was 1.14 pmol/min/mL with Plasma [1], 194 pmol/min/mg in [12] and 5.38 pmol/min/mg in series [13]. Also, the Michaelis constant (Km) in the series with Plasma [1] is 0.68 µM; in [12], 1.95 µM; in series [13] it was 0.261 µM. This compound had a clearance in series [2] of 44.3 mL/min/kg. This compound had a half-life in [3] of 2.2 h. The Vd in [4] came out at 7.78 L/kg. The blood plasma ratio at 1 h, 1 µM in series [5] was determined as 0.9. Besides, the half-life at 0.83 µM in series [6] is 8.5 h. The figures for the fraction unbound at 7 h in series [7] and in series [11] were 0.012 and 0.22, respectively. The AUC(0-inf) in series [8] is 1.2 µM·h. For the same compound, in the series on Plasma [9], the CL turned out to be 1.68 uL/min.ml. In [10], this compound registered an MRT of 2.92 h.
Turning to `CC(C)NC(=O)[C@H]1CC[C@@H](n2/c(=N/C(=O)c3cc(F)cc(Cl)c3)[nH]c3ccc(CN4CCC(C(C)(C)O)CC4)cc32)CC1`, the entries for the “Vmax(app)” value (in the series on Plasma [1]; in series [12]; in [13]) were 0.305 pmol/min/mL, 279 pmol/min/mg and 2.49 pmol/min/mg, respectively. The Km with Plasma [1] turned out to be 0.146 µM; in series [12], 1.9 µM; in series [13], 0.053 µM. The clearance in series [2] was 35.7 mL/min/kg. Moreover, the half-life in series [3] is 2.08 h. Besides, the Vd in [4] came to 5.47 L/kg. For the same compound, the blood plasma ratio at 1 h, 1 µM in series [5] came to 0.9. In series [6], the half-life at 0.83 µM is 8.2 h. The results for the unbound share (fraction unbound) at 7 h in [7] and in series [11] were 0.011 and 0.22, respectively. The AUC(0-inf) in [8] came out at 1.53 µM·h. For the same compound, the CL in the series on Plasma [9] was 2.09 uL/min.ml. The same compound came in with an MRT in series [10] of 2.56 h.
